Compound activity: PubChem, several laboratories
Shown are actives, neighbours in structure and some others; about 1.3% of the full set was active somewhere.
Diaphorase act: activates diaphorase or chemically reduces, flagging diaphorase assay artifacts | Diaphorase/resazurin coupled assay, resorufin fluorescence, 16 min; active compounds read high; 1 = vehicle wells, 0 = NADH-free wells | 0.005% of 190,000 active | activation factor at 20 µM | AID 1229;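 active = diaphorase activity raised at least twofold by the compound at 20 µM; inactive = activation factor below 2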
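Test system: Clostridium kluyveri diaphorase, purified enzyme; input: enzyme 0.07 U/mL final; buffer or medium: 50 mM HEPES pH 7.4 with 4.542 mM MgCl2, 0.005% Tween 20; also added: 0.114 mM NADH and 0.1 mM resazurin, final amounts; schedule: 16 min enzyme reaction, ambient temperature; technique: fluorescence of resorufin, 544 nm excitation, 590 nm emission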
Diaphorase inh: counter-screen for diaphorase-based assays: diaphorase inhibitors and chemical oxidizers; diaphorase resazurin-to-resorufin fluorescence, NADH, 16 min; bacterial (C. kluyveri) enzyme, not human; inhibition, % at 20 µM; 0.69% of 190,000 active;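 active = primary screen inhibition at 20 µM above a set limit, cut at about 50% in these data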;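 also: plate controls were DMSO with full reaction for no effect and wells lacking NADH for full effect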
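Test system: diaphorase enzyme from Clostridium kluyveri; amount: diaphorase at 0.14 U/mL in enzyme working solution; detection: fluorescence of resorufin formed from resazurin, Ex 544/Em 590 nm; times: reaction incubation of 16 min at room temperature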
PfG6PD inh: PfG6PD (Plasmodium falciparum) enzyme inhibition; PfGluPho enzyme, NADPH resazurin-diaphorase fluorescence; AID 504690; 0.78% of 350,000 active; inhibition, % at 20 µM;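 active = inhibition reaching at least a set limit at 20 µM in the primary screen, cut at about 59% in these data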;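 also: 0% = DMSO wells with substrate and 100% = DMSO wells lacking glucose-6-phosphate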
HKDC1 inhibitor: HKDC1 (human) hexokinase inhibition | Q2TB90 | recombinant HKDC1, G6PDH/diaphorase resazurin coupled fluorescence | inhibition, % at 20 µM | 0.16% of 340,000 active | AID 493160;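 active = inhibition above about 35% when tested at 20 µM, limit read from the data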;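 also: plate controls were DMSO wells with enzyme for no effect and DMSO wells lacking enzyme for full effect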
Target sequence (Q2TB90 whole entry, looked up): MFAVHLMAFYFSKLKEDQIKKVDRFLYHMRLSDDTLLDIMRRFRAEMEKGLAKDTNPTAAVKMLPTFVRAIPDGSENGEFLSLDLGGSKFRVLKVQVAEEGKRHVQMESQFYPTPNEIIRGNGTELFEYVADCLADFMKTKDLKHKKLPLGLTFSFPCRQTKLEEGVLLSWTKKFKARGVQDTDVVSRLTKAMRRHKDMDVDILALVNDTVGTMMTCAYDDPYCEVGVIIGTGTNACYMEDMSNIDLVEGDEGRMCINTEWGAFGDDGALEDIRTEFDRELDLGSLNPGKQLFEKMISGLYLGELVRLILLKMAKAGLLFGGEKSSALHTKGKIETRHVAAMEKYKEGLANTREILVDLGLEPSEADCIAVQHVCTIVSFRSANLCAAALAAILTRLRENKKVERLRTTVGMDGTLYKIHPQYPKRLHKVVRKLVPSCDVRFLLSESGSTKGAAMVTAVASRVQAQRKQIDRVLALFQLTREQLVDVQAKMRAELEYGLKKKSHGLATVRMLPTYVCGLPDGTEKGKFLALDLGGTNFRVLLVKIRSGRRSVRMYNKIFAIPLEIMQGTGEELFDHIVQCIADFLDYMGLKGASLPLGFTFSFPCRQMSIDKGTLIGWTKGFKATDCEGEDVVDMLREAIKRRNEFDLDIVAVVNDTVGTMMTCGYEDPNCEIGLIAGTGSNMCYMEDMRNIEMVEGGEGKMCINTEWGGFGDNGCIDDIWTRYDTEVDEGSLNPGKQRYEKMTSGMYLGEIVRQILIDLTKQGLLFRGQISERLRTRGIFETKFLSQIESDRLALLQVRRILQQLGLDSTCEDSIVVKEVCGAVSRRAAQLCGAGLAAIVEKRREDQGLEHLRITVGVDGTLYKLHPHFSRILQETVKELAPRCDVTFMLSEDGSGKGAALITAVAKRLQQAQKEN
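Assay system: recombinant HKDC1 hexokinase; detection: coupled resazurin fluorescence, excitation 525 nm, emission 613 nm; benchmarks: DMSO-plus-enzyme-mix negative control, buffer-substituted positive control; compound dosing: single 20 µM dose; schedule: 90 min at room temperature in dark; also added: glucose plus 1 mM ATP as hexokinase substrates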
Tb hexokinase: T. brucei hexokinase 1 inhibition | recombinant TbHK1, G6PDH-coupled NADH A340 | 0.11% of 220,000 active | inhibition, % at 10 µM;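 active = inhibition of 50% or more in the single-dose primary screen; inactive = inhibition below 50%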
G6PDH CS: inhibits Leuconostoc G6PDH, flagging false hits in G6PDH-based assays. Purified L. mesenteroides G6PDH, diaphorase/resazurin coupled fluorescence, 45 min. inhibition, % at 5 µM. 0.12% of 200,000 active; in the data active = inhibition above about 50%
PfG6PD confirm: confirmation of Plasmodium falciparum G6PD inhibitors; inhibition, % at 20 µM; shares compounds with PfG6PD inh; recombinant PfGluPho, NADPH-diaphorase-resazurin fluorescence; 34% of 2,400 active;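 active = inhibition of at least 50% at 20 µM in any single replicate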;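 also: 0% = DMSO with substrate and 100% = DMSO lacking glucose-6-phosphate substrate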
Diaph ctr 10uM: inhibits diaphorase or oxidizes, flagging false PfG6PD hits; diaphorase-coupled resazurin reduction, fluorescence, NADPH 10 uM; shares compounds with PfG6PD inh; AID 504862; 39% of 820 active; inhibition, % at 20 µM;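 active = average inhibition reaching 50% or more with the compound at 20 µM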;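 also: resorufin red fluorescence formed as diaphorase reduces resazurin using NADPH; 0% = DMSO with enzyme and 100% = DMSO without enzyme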
Diaph ctr 30uM: diaphorase inhibition or oxidation at 30 uM NADPH; shares compounds with PfG6PD inh; Diaphorase/resazurin coupled assay, resorufin fluorescence; inhibition, % at 20 µM; 29% of 820 active;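 active = inhibition averaging 50% or more, tested at 20 µM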;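 also: 0% = DMSO with enzyme and 100% = DMSO wells lacking diaphorase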
Numbers without * were called inactive; · = no result shown.

SMILES	Diaphorase act	Diaphorase inh	PfG6PD inh	HKDC1 inhibitor	Tb hexokinase	G6PDH CS	PfG6PD confirm	others
CCOC(=O)c1c(NC(=O)c2ccccc2Br)sc2c1CCc1ccccc1-2	0.8	22	64*	5	-16	2	30
Cc1cc(C)n2cc(CSc3nnnn3-c3ccccc3)nc2n1	1	1	7	3	-5	5	·
COc1cc(-c2cc(OC)c(O)c(OC)c2)cc(OC)c1O	·	·	100*	4	·	·	72*	Diaph ctr 10uM=7;Diaph ctr 30uM=1
O=C(NCCN1CCOCC1)c1cc(Sc2ccccc2Cl)nc2ccccc12	1	4	·	·	-10	-8	·
CCC1(C)Cc2c(sc3nc(NC)n(C)c(=O)c23)CO1 (stereo not given)	0.8	18	8	6	-8	15	·
O=C(COc1ccccc1)NCC(=O)N/N=C/c1cc(Br)ccc1OCc1ccccc1	0.8	17	81*	-1	3	2	29
Cc1ccc(CNS(=O)(=O)c2ccc(Cl)s2)cc1	·	·	-1	·	·	·	·
Cc1cc(C)c2c(=O)n3c(nc2c1)C(Cc1ccccc1)NC(=O)c1cccnc1-3 (stereo not given)	·	·	59*	·	·	·	4
Cc1cc(SCC(=O)N/N=C/c2ccco2)nc2ccccc12	0.8	16	80*	4	-1	6	52*	Diaph ctr 10uM=58*;Diaph ctr 30uM=48
CCOc1ccc(S(=O)(=O)NCCC(=O)N2CC(C)OC(C)C2)cc1 (stereo not given)	·	·	-10	5	·	·	·
CN(C)c1ccc(C(=S)N2CCCCCC2)cc1	0.8	17	23	7	-12	0	·
COc1ccc(Cl)cc1N(CC(=O)NC(C(C)C)C(C)C)S(C)(=O)=O	0.9	9	1	-8	-10	17	·
CCOc1ccc(C(=O)CCC(=O)N2CCN(c3ccc(O)cc3)CC2)cc1	·	·	67*	-3	·	·	3
CN(CCc1cnn(C)c1)Cc1cn[nH]c1-c1ccc(-c2ccccc2)cc1	1	2	1	-14	10	7	·
Cc1cc(NCCCCCCCNc2cc(C)nc3cc([N+](=O)[O-])ccc23)c2ccc([N+](=O)[O-])cc2n1	·	·	78*	7	·	·	12
COc1ccc(S(=O)(=O)Nc2c(C(=O)O)[nH]c3ccc(OC)cc23)c(OC)c1	·	·	67*	14	·	·	4
Cc1ccc(C(=O)Nc2ccc(Br)c(C(F)(F)F)c2)cc1	0.8	16	69*	-1	1	0	9
Cc1cc(C(=O)Nc2ccccc2C(=O)O)c(C)o1	·	·	-8	5	·	·	·
CC(Sc1nc(N)cc(N)n1)C(=O)NCCC1=CCCCC1 (stereo not given)	·	·	0	0	·	·	·
CN=c1sc2c(n1C)C(=O)c1ccccc1C2=O	·	·	72*	24	·	·	18
CC1(OC(=O)CCc2ccccc2)C(=O)C=C2C=C(c3ccc(C#N)cc3)N(C3CC3)C=C2C1=O (stereo not given)	·	·	83*	30	-29	·	49
Cc1ccc(CSC2=NCCN2S(=O)(=O)c2ccccc2)cc1	0.8	20	21	7	-3	7	·
Cc1cccc(OCC(=O)NCC(=O)N/N=C/c2ccccc2)c1	·	·	69*	-2	·	·	50*	Diaph ctr 10uM=41;Diaph ctr 30uM=41
CCCCCC(=O)NNC(=O)c1c(O)c2ccccc2n(CC)c1=O	1	-5	-16	-6	-6	7	·
COc1cccc(/C=N/NC(=O)CSc2cccc3cccnc23)c1	·	·	69*	-18	-10	·	54*	Diaph ctr 10uM=64*;Diaph ctr 30uM=41
SMILES	Diaphorase act	Diaphorase inh	PfG6PD inh	HKDC1 inhibitor	Tb hexokinase	G6PDH CS	PfG6PD confirm	others
C/C(=N\Nc1ccc([N+](=O)[O-])cc1)c1ccc(O)cc1	0.8	20	66*	-8	-1	-1	2
COc1ccccc1N(C)S(=O)(=O)c1ccc(Cl)c(C(=O)NNC(=O)c2ccccc2O)c1	·	·	-23	-16	·	·	·
O=C(c1cc(C2CC2)nc2ccc(Br)cc12)N1N=C(C(F)F)CC1(O)C(F)F (stereo not given)	0.8	21	-5	9	-4	-3	·
CC(C)(C)c1ccc(C(=O)Nc2ccc(F)cc2)s1	·	·	86*	3	1	·	7
CNCc1ccccc1Sc1cccc(O)c1	0.9	8	9	-1	-1	-3	·
NC(=O)N/N=C/c1ccc(-n2nncc2-c2ccc(Cl)cc2)cc1	·	·	77*	-1	·	·	50*	Diaph ctr 10uM=48;Diaph ctr 30uM=50
CCc1ccc(N(C(=O)c2snc(C(N)=O)c2N)C(C(=O)NCC2CCCO2)c2ccco2)cc1 (stereo not given)	·	·	13	-2	·	·	·
CN(C)c1ccc(C=c2c3cc([N+](=O)[O-])ccc3n3c2cc(-c2ccccc2)[n+]3C)cc1	·	·	120*	20	·	·	93*	Diaph ctr 10uM=24;Diaph ctr 30uM=24
CC1(c2ccc(Cl)cc2)NC(=O)N(CC(=O)Nc2cccnc2Cl)C1=O (stereo not given)	·	·	9	-4	·	·	·
COc1ccc(Br)c(OC)c1C(=O)NC(=O)Nc1nc(C)cc(C)n1	·	·	106*	-3	-10	·	74*	Diaph ctr 10uM=68*;Diaph ctr 30uM=65*
C/C(=N\Nc1ncc(Br)cn1)c1cccc([N+](=O)[O-])c1	·	·	21	-5	·	·	·
CCOc1ccccc1NC(=O)CCCc1nc2ccccc2c(=O)[nH]1	0.9	7	67*	-10	8	-3	53*	Diaph ctr 10uM=39;Diaph ctr 30uM=36
O=C(COC(=O)c1ccccn1)c1ccc([N+](=O)[O-])cc1	·	·	63*	5	·	·	41
COc1ccccc1NS(=O)(=O)c1cc(NC(=O)c2cccs2)ccc1N1CCCC1	0.8	17	79*	-20	2	8	48
O=C(NCc1n[nH]c(=S)n1-c1cccc(C(F)(F)F)c1)c1ccco1	·	·	5	-1	·	·	·
CCC(CC)C(=O)NCc1ccc(OC)cc1	1	5	-1	-3	-5	-2	·
O=C(COc1ccc(F)c(Cl)c1)NC(=O)NC1CCCC1	·	·	14	·	·	·	·
O=C(COC(=O)CN1C(=O)c2ccccc2C1=O)Nc1ccccc1C(F)(F)F	·	·	7	·	·	·	·
CC(S(=O)(=O)c1ccccc1)S(=O)(=O)c1ccccc1	·	·	1	·	·	·	·
O=c1c2cccc(Cl)c2nc2n1Cc1ccccc1-2	·	·	78*	-4	6	·	43
Cn1c2ccccc2c(=O)c2cc(C#Cc3cccc(N)c3)ccc21	·	·	62*	0	·	·	21
COc1ccc(CNC(=O)Cc2cn(C)c3ccccc23)c(OC)c1	·	·	79*	-6	·	·	55*	Diaph ctr 10uM=49;Diaph ctr 30uM=52*
